We go through five compounds from ChEMBL document CHEMBL1275382, “Synthesis and SAR studies of chiral non-racemic dexoxadrol analogues as uncompetitive NMDA receptor antagonists” (Bioorg Med Chem, 2010).

Assay [1] concerns the target Sigma non-opioid intracellular receptor 1 (Homo sapiens, UniProt Q99720). Briefly: Binding affinity to sigma1 receptor. In outline:
(§1)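 Radioligand competition binding with at least six test-compound concentrations, each run in triplicate. Incubations were stopped by rapid filtration through filters presoaked 2 h in 0.5% aqueous polyethylenimine, and bound radioactivity was counted by solid scintillation. IC50 came from non-linear regression and Ki from the Cheng–Prusoff equation. Values are mean ± SEM of three independent experiments.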

Assay [2] is described as follows: Binding affinity to sigma2 receptor. In outline: as §1
Assay [3] is described as follows: Binding affinity to NMDA receptor ifenprodil binding site. The method in brief:
as §1

Structures are written as SMILES. pKi: −log10 of the molar value.

As a reminder, the pKi is −log10 of the Ki, conventionally taken in molar units. Read a high pKi as a low Ki.

Sigma non-opioid intracellular receptor 1, sequence (Q99720 whole entry): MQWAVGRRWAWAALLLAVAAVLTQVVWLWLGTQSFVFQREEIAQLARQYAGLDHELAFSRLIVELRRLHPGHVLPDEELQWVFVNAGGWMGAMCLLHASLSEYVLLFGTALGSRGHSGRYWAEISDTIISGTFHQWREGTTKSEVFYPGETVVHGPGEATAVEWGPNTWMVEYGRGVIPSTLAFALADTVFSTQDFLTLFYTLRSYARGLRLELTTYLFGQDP

In the case of `c1ccc(C2(c3ccccc3)OCC(C3CCCCN3)O2)cc1` (racemic) [DIOXADROL], the negative logarithm of the Ki (pKi) in assay [1] was < 6.10; in assay [2], < 6.00; in assay [3] it was < 6.00.
Take `OC1CCNC(C2COC(c3ccccc3)(c3ccccc3)O2)C1` (racemic): the pKi in assay [1] was < 6.10; in assay [2] it was < 6.00; in assay [3] it was < 6.00.
Consider `O=C1CCNC(C2COC(c3ccccc3)(c3ccccc3)O2)C1` (racemic), for which the pKi is < 6.10 in assay [1], < 6.00 in assay [2] and < 6.00 in assay [3].
As for `FC1(F)CCNC(C2COC(c3ccccc3)(c3ccccc3)O2)C1` (racemic), the pKi was < 6.10 in assay [1], < 6.00 in assay [2] and < 6.00 in assay [3].
As for `FC1CCNC(C2COC(c3ccccc3)(c3ccccc3)O2)C1` (racemic), the pKi in assay [1] is < 6.10; in assay [2], < 6.00; in assay [3] it was < 6.00.
